From ChEMBL document CHEMBL5038638, “Structure-Activity Relationship Study of Subtype-Selective Positive Modulators of KCa2 Channels” (J Med Chem, 2022)
Active and inactive are the calls of the source. The calls are words filed in the database; no cut-off is given here.

Experiments:
Type in all cases: cell-based
[1] = molecular target: Small conductance calcium-activated potassium channel protein 2 (Rattus norvegicus, UniProt P70604); assay: Potentiation of rat KCa2.2a expressed in HEK293 cells at -90 mV holding potential measured at 1 to 2 days by patch clamp electrophysiology
How it was run: (§1)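 Inside-out patches from HEK293 cells transfected (calcium-phosphate) with channel cDNA plus CaM and GFP (7:4:2). Bath (mM): 140 KCl, 10 Hepes pH 7.2, 1 EGTA, 0.1 dibromo-BAPTA, 1 HEDTA, with Ca2+ added to set free Ca2+, verified against a fluorescence standard curve. Currents taken at –90 mV and normalized to the maximal-compound response. EC50 and Hill coefficient came from a concentration–response fit. Efficacy was the maximal-compound current relative to the current at 10 µM Ca2+.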

[2] = molecular target: Small conductance calcium-activated potassium channel protein 2 (Rattus norvegicus) (UniProt P70604); assay: Potentiation of rat KCa2.2a expressed in HEK293 cells at 0.01 to 100 uM with -90 mV holding potential measured at 1 to 2 days by patch clamp electrophysiology relative to calcium; conditions: filed as positive allosteric modulator, dose 0.01-100 µM, time 1-2 day; how it was run: as §1
[3] = molecular target: Intermediate conductance calcium-activated potassium channel protein 4 (Homo sapiens) (UniProt O15554); assay: Potentiation of human KCa3.1 expressed in HEK293 cells at 0.01 to 100 uM with -90 mV holding potential measured at 1 to 2 days by patch clamp electrophysiology relative to calcium; conditions: dose 0.01-100 µM, time 1-2 day; how it was run: as §1
[4] = molecular target: Calcium-activated potassium channel subunit alpha-1 (Homo sapiens) (UniProt Q12791); assay: Potentiation of human KCa1.1 expressed in HEK293 cells at 100 uM with -90 mV holding potential measured at 1 to 2 days by patch clamp electrophysiology; conditions: time 1-2 day
[5] = molecular target: T1, Small conductance calcium-activated potassium channel protein 3 (Homo sapiens, UniProt Q9UGI6); assay: Potentiation of human KCa2.3 expressed in HEK293 cells at -90 mV holding potential measured at 1 to 2 days by patch clamp electrophysiology relative to calcium; how it was run: as §1
N1E-115 = assay: Inhibition of mouse Nav1.2 expressed in mouse N1E-115 cells at 100 uM with -90 mV holding potential measured by patch clamp electrophysiology
[6] = molecular target: Small conductance calcium-activated potassium channel protein 1 (Homo sapiens) (UniProt Q92952); assay: Potentiation of human KCa2.1 expressed in HEK293 cells at 0.01 to 100 uM with -90 mV holding potential measured at 1 to 2 days by patch clamp electrophysiology relative to calcium; conditions: dose 0.01-100 µM, time 1-2 day; how it was run: as §1
[7] = molecular target: T1, Small conductance calcium-activated potassium channel protein 3; assay: Potentiation of human KCa2.3 expressed in HEK293 cells at -90 mV holding potential measured at 1 to 2 days by patch clamp electrophysiology; how it was run: as §1

Small conductance calcium-activated potassium channel protein 2, sequence (P70604 whole entry): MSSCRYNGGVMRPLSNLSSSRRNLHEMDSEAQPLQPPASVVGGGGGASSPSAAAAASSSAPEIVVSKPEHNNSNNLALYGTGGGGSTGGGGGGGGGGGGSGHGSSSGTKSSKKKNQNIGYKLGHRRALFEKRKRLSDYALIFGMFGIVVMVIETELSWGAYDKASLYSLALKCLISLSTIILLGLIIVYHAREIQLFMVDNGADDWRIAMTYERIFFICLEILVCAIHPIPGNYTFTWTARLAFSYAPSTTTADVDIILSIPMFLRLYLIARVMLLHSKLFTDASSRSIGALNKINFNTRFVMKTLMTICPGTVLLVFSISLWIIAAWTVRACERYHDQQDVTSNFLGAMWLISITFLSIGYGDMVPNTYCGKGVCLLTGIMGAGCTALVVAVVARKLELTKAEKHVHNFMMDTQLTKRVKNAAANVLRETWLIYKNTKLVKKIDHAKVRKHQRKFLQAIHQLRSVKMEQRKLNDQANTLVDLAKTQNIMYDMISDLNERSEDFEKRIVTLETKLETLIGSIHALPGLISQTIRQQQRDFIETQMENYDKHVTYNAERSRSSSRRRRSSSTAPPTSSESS
Small conductance calcium-activated potassium channel protein 2 (Rattus norvegicus), sequence (P70604 whole entry): as above
T1 sequence (Q9UGI6 whole entry): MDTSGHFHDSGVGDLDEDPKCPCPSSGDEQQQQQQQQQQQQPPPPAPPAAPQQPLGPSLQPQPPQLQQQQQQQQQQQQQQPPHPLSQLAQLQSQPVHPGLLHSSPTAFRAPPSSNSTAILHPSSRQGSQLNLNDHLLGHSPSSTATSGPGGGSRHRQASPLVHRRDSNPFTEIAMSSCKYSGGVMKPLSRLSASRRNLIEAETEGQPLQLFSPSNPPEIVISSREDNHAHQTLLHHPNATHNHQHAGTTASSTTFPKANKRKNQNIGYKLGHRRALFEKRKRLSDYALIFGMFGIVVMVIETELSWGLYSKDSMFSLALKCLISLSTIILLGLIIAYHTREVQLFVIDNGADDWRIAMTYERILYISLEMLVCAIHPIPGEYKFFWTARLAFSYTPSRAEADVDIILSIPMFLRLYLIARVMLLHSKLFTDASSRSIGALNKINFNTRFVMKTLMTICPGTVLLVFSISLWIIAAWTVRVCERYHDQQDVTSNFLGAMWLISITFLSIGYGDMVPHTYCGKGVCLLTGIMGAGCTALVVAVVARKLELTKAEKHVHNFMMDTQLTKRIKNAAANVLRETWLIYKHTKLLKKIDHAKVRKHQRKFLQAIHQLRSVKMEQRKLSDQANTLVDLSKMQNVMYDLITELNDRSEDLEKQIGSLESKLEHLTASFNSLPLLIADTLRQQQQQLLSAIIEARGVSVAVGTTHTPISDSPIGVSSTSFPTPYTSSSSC
Calcium-activated potassium channel subunit alpha-1 (Homo sapiens), sequence (Q12791 whole entry): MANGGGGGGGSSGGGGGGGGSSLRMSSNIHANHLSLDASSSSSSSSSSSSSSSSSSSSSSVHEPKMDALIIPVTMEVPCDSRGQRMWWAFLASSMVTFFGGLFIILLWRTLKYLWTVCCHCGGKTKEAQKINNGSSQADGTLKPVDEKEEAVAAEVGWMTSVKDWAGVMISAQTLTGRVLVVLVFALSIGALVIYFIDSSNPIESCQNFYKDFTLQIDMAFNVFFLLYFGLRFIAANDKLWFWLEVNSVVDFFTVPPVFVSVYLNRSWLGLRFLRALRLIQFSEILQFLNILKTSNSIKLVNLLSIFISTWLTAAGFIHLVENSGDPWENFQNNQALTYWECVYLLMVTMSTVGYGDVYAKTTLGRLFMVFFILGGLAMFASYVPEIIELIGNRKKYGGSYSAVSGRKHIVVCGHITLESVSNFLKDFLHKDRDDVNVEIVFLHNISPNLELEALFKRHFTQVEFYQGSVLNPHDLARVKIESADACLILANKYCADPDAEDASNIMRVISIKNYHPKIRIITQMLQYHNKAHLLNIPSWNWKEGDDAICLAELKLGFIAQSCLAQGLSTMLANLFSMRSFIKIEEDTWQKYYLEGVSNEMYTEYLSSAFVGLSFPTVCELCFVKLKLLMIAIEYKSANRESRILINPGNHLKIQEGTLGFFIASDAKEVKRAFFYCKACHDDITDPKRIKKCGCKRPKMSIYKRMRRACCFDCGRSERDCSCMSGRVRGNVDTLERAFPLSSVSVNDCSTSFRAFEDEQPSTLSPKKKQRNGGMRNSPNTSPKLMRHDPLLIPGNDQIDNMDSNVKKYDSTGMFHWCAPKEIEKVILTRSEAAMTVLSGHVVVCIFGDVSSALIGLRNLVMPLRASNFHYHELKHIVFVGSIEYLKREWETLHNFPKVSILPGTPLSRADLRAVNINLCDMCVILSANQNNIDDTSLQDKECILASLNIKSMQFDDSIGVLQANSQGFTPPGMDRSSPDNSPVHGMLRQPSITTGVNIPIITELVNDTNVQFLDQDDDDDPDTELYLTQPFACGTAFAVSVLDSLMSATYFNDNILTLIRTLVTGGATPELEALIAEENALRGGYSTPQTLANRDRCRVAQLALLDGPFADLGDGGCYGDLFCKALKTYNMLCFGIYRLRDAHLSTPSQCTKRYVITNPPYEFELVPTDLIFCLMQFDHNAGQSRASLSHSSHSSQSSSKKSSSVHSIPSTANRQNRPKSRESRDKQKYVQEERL
Small conductance calcium-activated potassium channel protein 1 (Homo sapiens), sequence (Q92952 whole entry): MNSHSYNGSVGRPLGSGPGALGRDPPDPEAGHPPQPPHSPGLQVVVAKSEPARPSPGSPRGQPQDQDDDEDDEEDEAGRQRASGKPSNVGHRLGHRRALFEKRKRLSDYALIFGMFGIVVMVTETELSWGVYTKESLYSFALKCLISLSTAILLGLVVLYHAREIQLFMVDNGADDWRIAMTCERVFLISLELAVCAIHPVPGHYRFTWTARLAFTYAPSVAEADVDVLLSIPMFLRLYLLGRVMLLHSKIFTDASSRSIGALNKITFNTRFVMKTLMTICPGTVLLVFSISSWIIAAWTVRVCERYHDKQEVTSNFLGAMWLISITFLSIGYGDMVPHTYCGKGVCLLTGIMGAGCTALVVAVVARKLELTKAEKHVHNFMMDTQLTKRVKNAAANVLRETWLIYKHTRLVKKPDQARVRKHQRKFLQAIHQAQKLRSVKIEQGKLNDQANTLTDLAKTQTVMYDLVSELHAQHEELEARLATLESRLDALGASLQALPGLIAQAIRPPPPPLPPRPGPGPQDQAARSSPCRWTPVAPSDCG
Intermediate conductance calcium-activated potassium channel protein 4 (Homo sapiens), sequence (O15554 whole entry): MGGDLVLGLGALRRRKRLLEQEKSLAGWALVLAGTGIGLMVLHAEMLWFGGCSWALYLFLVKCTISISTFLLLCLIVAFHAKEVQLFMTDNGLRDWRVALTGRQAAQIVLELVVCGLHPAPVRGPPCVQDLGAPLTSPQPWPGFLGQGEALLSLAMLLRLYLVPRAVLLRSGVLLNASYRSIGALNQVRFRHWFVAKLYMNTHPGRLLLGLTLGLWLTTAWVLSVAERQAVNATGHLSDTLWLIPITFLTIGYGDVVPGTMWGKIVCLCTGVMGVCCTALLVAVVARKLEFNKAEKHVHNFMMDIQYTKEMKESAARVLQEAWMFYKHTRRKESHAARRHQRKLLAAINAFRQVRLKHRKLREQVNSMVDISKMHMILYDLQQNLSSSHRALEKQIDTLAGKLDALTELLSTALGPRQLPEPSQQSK

Compound | EC50 [1] | other results
Cc1cc(C)n(-c2cc(Nc3ccc(Cl)cc3F)nc(N)n2)n1 | > 100 µM | –
Cc1cc(Nc2cc(F)ccc2F)nc(-n2nc(C)cc2C)n1 | 1.89 µM | –
Cc1cc(Nc2ccc(F)c(Cl)c2)nc(-n2nc(C)cc2C)n1 | 0.99 µM | Emax [2]: 90%; Emax [3]: 28.3%; Activity [4]: inactive; EC50 [5]: 0.19 µM; inhibition (N1E-115): 50%; Emax [6]: 0%
CO[C@H]1CC[C@@H](Nc2cc(C)nc(-n3nc(C)cc3C)n2)CC1 | 49.7 µM | Emax [2]: 94.6%
Cc1cc(N[C@@H](Cc2ccc(O)cc2)C(=O)O)nc(-n2nc(C)cc2C)n1 | > 100 µM | –
Cc1cc(Nc2cc(Cl)ccc2F)nc(-c2coc(C)n2)n1 | 13.8 µM | –
Cc1cc(Nc2ccc(C(F)(F)F)c(Cl)c2)nc(-n2nc(C)cc2C)n1 | 3.27 µM | –
Cc1cc(C)n(-c2nc(N)cc(Nc3ccc(F)c(Cl)c3)n2)n1 | 6.59 µM | –
Cc1cc(Nc2ccc([N+](=O)[O-])cc2)nc(-n2nc(C)cc2C)n1 | > 100 µM | –
Cc1cc(NCCc2ccc([N+](=O)[O-])cc2)nc(-n2nc(C)cc2C)n1 | > 100 µM | –
Cc1cc(N[C@H]2CC[C@@H](O)CC2)nc(-n2nc(C)cc2C)n1 | > 100 µM | –
Cc1cn(-c2nc(C)cc(Nc3ccc(F)c(Cl)c3)n2)cn1 | 38.8 µM | –
Cc1cc(C)n(-c2cc(Nc3cccc(Cl)c3)nc(N)n2)n1 | > 100 µM | –
Cc1cc(N[C@@H](Cc2ccc(C#N)cc2)C(=O)O)nc(-n2nc(C)cc2C)n1 | > 100 µM | –
Cc1cc(Nc2ccc(F)c(Cl)c2)nc(-c2coc(C)n2)n1 | 3.59 µM | –
Cc1cc(Nc2cc(F)ccc2Cl)nc(-n2nc(C)cc2C)n1 | 2.97 µM | –
Cc1cc(C)n(-c2cc(Nc3cc(F)ccc3Cl)nc(N)n2)n1 | > 100 µM | –
Cc1cc(Nc2cc(Cl)cc(C(F)(F)F)c2)nc(-n2nc(C)cc2C)n1 | > 100 µM | –
Cc1cc(Nc2cccc(F)c2F)nc(-n2nc(C)cc2C)n1 | 5.03 µM | –
Cc1cc(Nc2cc(Cl)ccc2F)nc(-n2nc(C)cc2C)n1 | 0.64 µM | Emax [2]: 90%; Emax [3]: 2.02%; Activity [4]: inactive; EC50 [7]: 0.6 µM; inhibition (N1E-115): 50%; Emax [6]: 0%
Cc1cc(Nc2ccc(Cl)cc2F)nc(-n2nc(C)cc2C)n1 | 1.99 µM | –
Cc1cc(C)n(-c2cc(Nc3ccc(C(F)(F)F)c(Cl)c3)nc(N)n2)n1 | > 100 µM | –
Cc1cc(Nc2cc(C(=O)O)ccc2F)nc(-n2nc(C)cc2C)n1 | > 30 µM | –

Now from value to molecule, other results behind:

EC50 [1] | Compound | other results
4.32 µM | Cc1cc(C)n(-c2cc(C)c(Nc3ccc(F)c(Cl)c3)nn2)n1 | –
> 100 µM | Cc1cc(C)n(-c2cc(Nc3ccc(F)c(Cl)c3)nc(N)n2)n1 | –
> 100 µM | Cc1cc(C)n(-c2cc(Nc3cc(F)ccc3F)nc(N)n2)n1 | –
> 100 µM | Cc1cc(C)n(-c2cc(Nc3cc(Cl)ccc3F)nc(N)n2)n1 | –
3.45 µM | Cc1cc(Nc2ccc(C(F)(F)F)cc2)nc(-n2nc(C)cc2C)n1 | –
> 100 µM | Cc1cc(N[C@H]2CC[C@@H](F)CC2)nc(-n2nc(C)cc2C)n1 | –
> 100 µM | Cc1cc(Nc2ccc(S)cc2)nc(-n2nc(C)cc2C)n1 | –
> 100 µM | Cc1cc(N[C@H]2CC[C@@H](N)CC2)nc(-n2nc(C)cc2C)n1 | –
> 100 µM | Cc1cc(N[C@H]2CC[C@@H]([N+](=O)[O-])CC2)nc(-n2nc(C)cc2C)n1 | –
> 100 µM | COc1cc2nc(Nc3cc(C)nc(-n4nc(C)cc4C)n3)[nH]c2cc1OC | –
4.51 µM | Cc1cn(-c2nc(C)cc(Nc3cc(Cl)ccc3F)n2)cn1 | –
> 100 µM | Cc1cc(N[C@@H](Cc2ccc(F)c(F)c2)C(=O)O)nc(-n2nc(C)cc2C)n1 | –
7.48 µM | Cc1cc(NC2CCCCC2)nc(-n2nc(C)cc2C)n1 | Emax [2]: 85.6%
> 100 µM | Cc1cc(N[C@H]2CC[C@@H](CO)CC2)nc(-n2nc(C)cc2C)n1 | –
